Data as given in ChEMBL document CHEMBL1143913, “Pyrimidinone-peptoid hybrid molecules with distinct effects on molecular chaperone function and cell proliferation” (Bioorg Med Chem, 2008).
pEC50, pKd: −log10 of the molar value.

Assays:
[1] = Binding affinity to Hsp90
[2] = Binding affinity to Hsp70
Saccharomyces cerevisiae [3] = test: Inhibition of yeast Hsp70 ATPase assessed as ATP hydrolysis relative to control
Outline: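 Purified yeast Hsp70 (Ssa1p) was pre-bound to ATP and run as a single-turnover assay, so that only the hydrolysis step is measured. Compound (300 µM) or DMSO was added at 0 s, and that time was set to zero. Results from multiple experiments were averaged, kinetics were fitted, and the value is the fold change in hydrolysis versus DMSO.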

Saccharomyces cerevisiae [4] = test: Inhibition of SV40 T antigen-stimulated Hsp70 ATPase in yeast assessed as ATP hydrolysis relative to control
Outline: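 Yeast Ssa1p was pre-bound to ATP and run as a single-turnover assay with purified SV40 TAg (0.4 µM). Compound (300 µM) or DMSO was added at 60 s, and that time was set to zero. Runs were averaged over multiple experiments, kinetics were fitted, and the value is the fold change in TAg-stimulated ATP hydrolysis versus DMSO.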

HT-29 = test: Antiproliferative activity against human HT29 cells after 96 hrs by MTS assay; type: functional; details: HT-29, 96 h
Outline: (§1)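 Cells were kept in exponential growth in DMEM with 10% FBS, 1% penicillin and 1% glutamine, seeded at 4,000 per well and grown 48 h, with a time-zero plate counted. They were then exposed for 72 h to DMSO (1 v/v) or a concentration range in quadruplicate. Cell number was read by MTS/N-methylphenazine methylsulfate absorbance at 490 minus 630 nm. GI50 is relative to DMSO over the 72 h or 96 h period, and values above 50 µM are given as >50.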

MCF7 = test: Antiproliferative activity against human MCF7 cells after 96 hrs by MTS assay; type: functional; details: MCF7, 96 h; outline: as §1
SK-BR-3 = test: Antiproliferative activity against human SK-BR3 cells after 96 hrs by MTS assay; type: functional; details: SK-BR-3, 96 h; outline: as §1

Structure (SMILES)	pKd [1]	pKd [2]	Fold change (Saccharomyces cerevisiae [3])	Fold change (Saccharomyces cerevisiae [4])	GI50 (HT-29) [µM]	GI50 (MCF7) [µM]	GI50 (SK-BR-3) [µM]	pEC50 (SK-BR-3; read-out: ED50 (the source's name))
N=C(N)NCCCCCCC(=O)NC(O)C(=O)NCCCCNCCCN (stereo not given) [GUSPERIMUS]	5.40	5.40						
CCCCCCN(C(=O)CCCCCN1C(=O)NC(c2ccc(-c3ccccc3)cc2)C(C(=O)OCc2ccccc2)=C1C)C(C(=O)NCCCC)c1ccc(-c2ccccc2)cc1 (stereo not given)			9.9	6			> 50	
CCCCCCN(C(=O)CCCCCN1C(=O)NC(c2ccc(-c3ccccc3)cc2)C(C(=O)OCc2ccccc2)=C1C)C(C(=O)NCCCC)c1cccc(C(=O)OC)c1 (stereo not given)			3.7	-2			> 50	
CC1=C(C(=O)OCc2ccccc2)C(c2ccc(C3CCCCC3)cc2)NC(=O)N1CCCCCC(=O)O (stereo not given)			1.1	-2.4			> 50	
CC1=C(C(=O)OCc2ccccc2)C(c2ccc(-c3ccccc3)cc2)NC(=O)N1CCCCCC(=O)O (stereo not given)			1.1	-3.5			> 50	
CC1=C(C(=O)OCc2ccccc2)C(C2CC2)NC(=O)N1CCCCCC(=O)O (stereo not given)			1.1	1			> 50	
COC(=O)CCCCCN1C(=O)NC(C2CC2)C(C(=O)OCc2ccccc2)=C1C (stereo not given)			1.9	1			> 50	
CCCCNC(=O)C(c1ccc(-c2ccccc2)cc1)N(CCN1CCOCC1)C(=O)CCCCCN1C(=O)NC(c2ccc([N+](=O)[O-])cc2)C(C(=O)OCc2ccccc2)=C1C (stereo not given)			2.3	-5			> 50	

The next lines start with the values.

pKd [1]	pKd [2]	Fold change (Saccharomyces cerevisiae [3])	Fold change (Saccharomyces cerevisiae [4])	GI50 (HT-29) [µM]	GI50 (MCF7) [µM]	GI50 (SK-BR-3) [µM]	pEC50 (SK-BR-3; read-out: ED50 (the source's name))	Structure (SMILES)
		1.1	-1.1	4.8	2.4	6.5		CCCCCCN(C(=O)CCCCCN1C(=O)NC(c2ccccc2)C(C(=O)OCc2ccccc2)=C1C)C(C(=O)NCCCC)c1ccc(OCC(=O)OC)c(C(=O)OC)c1 (stereo not given)
		1.1	-2	> 50	> 50	> 50		CC(C)(C)NC(=O)C(c1ccc(I)cc1)N(CCN1CCOCC1)C(=O)CCCNC(=O)c1ccccc1 (stereo not given)
		1.7	-2	> 50	14.7	27	5.10	CCCCCCN(C(=O)CCCCCN1C(=O)NC(c2ccc(-c3ccccc3)cc2)C(C(=O)OCc2ccccc2)=C1C)C(C(=O)NCCCC)c1ccc(OCC(=O)OC)c(C(=O)OC)c1 (stereo not given)
		1.5	-1.8	3.1	7.8	8.8		CCCCNC(=O)C(c1ccc(OCC(=O)OC)c(C(=O)OC)c1)N(CCOC)C(=O)CCCCCN1C(=O)NC(c2ccc(-c3ccccc3)cc2)C(C(=O)OCc2ccccc2)=C1C (stereo not given)
		1.1	1.2			48		CCCCCCN(C(=O)CCCCCN1C(=O)NC(c2ccc(-c3ccccc3)cc2)C(C(=O)OCc2ccccc2)=C1C)C(C(=O)NCCCC)c1ccc(OCC(=O)OC)cc1 (stereo not given)
		1.2	-2.6	5.3	6.3	6.2		CCCCCCN(C(=O)CCCCCN1C(=O)NC(C2CC2)C(C(=O)OCc2ccccc2)=C1C)C(C(=O)NCCCC)c1ccc(OCC(=O)OC)c(C(=O)OC)c1 (stereo not given)
		1.3	-5.1			16		CCCCCCN(C(=O)CCCCCN1C(=O)NC(c2ccc(Cl)cc2)C(C(=O)OCc2ccccc2)=C1C)C(C(=O)NCCCC)c1ccc(OCC(=O)OC)c(C(=O)OC)c1 (stereo not given)
